The text below walks through data of publication PMC6679956 (Journal of medicinal chemistry, 2019).

Data set [1] is described as follows: Peptide helicity by CD spectroscopy. Format: physicochemical. The essentials: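 Test peptides at 100 μM in 5 mM sodium phosphate, pH 7.4, equilibrated at 10, 15, 20, 25 and 30 °C. Spectra recorded from 180 to 260 nm: 0.1 nm step, 50 nm/s, five accumulations, 1 s response, 5 nm bandwidth, 0.1 cm path. α-Helical content calculated from previously reported equations. Triplicate analyses per peptide.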

For data set [2], the target named is m^7GDP-bound eIF4E (Homo sapiens, UniProt P06730). The data set can be described thus: SPR binding kinetics of peptides to immobilized eIF4E.
Setting [3] is: SPR, 25 °C, 1.0 M versus 225 mM salt.

Sequence of m^7GDP-bound eIF4E (P06730 whole entry): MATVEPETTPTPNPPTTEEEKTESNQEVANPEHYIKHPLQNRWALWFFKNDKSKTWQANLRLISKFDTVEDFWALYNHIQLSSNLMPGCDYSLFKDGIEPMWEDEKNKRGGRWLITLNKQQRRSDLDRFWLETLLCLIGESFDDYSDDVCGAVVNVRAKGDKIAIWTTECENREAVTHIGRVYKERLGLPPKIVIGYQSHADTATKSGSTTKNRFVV

`CC[C@H](C)[C@H](NC(=O)[C@H](CCCNC(=N)N)NC(=O)[C@@H](NC(=O)CNC(C)=O)[C@@H](C)O)C(=O)N[C@H](C(=O)N[C@@H](Cc1ccc(O)cc1)C(=O)N[C@@H](CC(=O)O)C(=O)N[C@@H](CCCNC(=N)N)C(=O)N[C@@H](CCCCN)C(=O)N[C@@H](Cc1ccccc1)C(=O)N[C@@H](CC(C)C)C(=O)N[C@@H](CCSC)C(=O)N[C@@H](CCC(=O)O)C(=O)N[C@@H](CS)C(=O)N[C@@H](CCCNC(=N)N)C(=O)N[C@@H](CC(N)=O)C(N)=O)[C@@H](C)CC` [4E-BP1]: the “helicity over the temperatures tested” value in data set [1] (100 μM, 10 to 30 °C) is recorded as 15–19%. In addition, in data set [1] (5 mM sodium phosphate buffer pH 7.4, 25 °C, 100 μM peptide, with 2,2,2-trifluoroethanol), the “helicity in the presence of TFE” value stood at 37%.
Consider `CC(=O)N[C@@H](CCCCN)C(=O)N[C@@H](CCCCN)C(=O)N[C@@H](CCCNC(=N)N)C(=O)N[C@@H](Cc1ccc(O)cc1)C(=O)N[C@@H](CC(=O)O)C(=O)N[C@@H](CCCNC(=N)N)C(=O)N[C@@H](CCC(=O)O)C(=O)N[C@@H](Cc1ccccc1)C(=O)N[C@@H](CC(C)C)C(=O)N[C@@H](CC(C)C)C(=O)NCC(=O)N[C@@H](Cc1ccccc1)C(=O)N[C@@H](CCC(N)=O)C(=O)N[C@@H](Cc1ccccc1)C(N)=O` [eIF4G], for which, in data set [2] (SPR, 25 °C, running buffer salt 225 to 1000 mM), the “kd with increasing salt concentration” value fell in the range of 0.046 to 0.27 s⁻¹. In addition, in data set [2] (SPR, at most temperatures, particularly the higher ones), the “kinetic advantage (ka) of eIF4G peptide over both 4E-BP1 peptides” value is on record as ~ 2 fold.
Take Ac-KKRYSREQLLGL-NH2 [Linear sTIP-04]: in data set [2] (setting [3]), the “fold decrease in Kd with increasing salt concentration” value amounted to 4 fold and the “fold decrease in kd with increasing salt concentration” value was determined as 48 fold. For the same compound, the kon in data set [2] (pH 7.5, read-out: association rate ka) amounted to 2e+06 ± 100000 M⁻¹ s⁻¹. Further, in data set [2] (pH 7.5, read-out: dissociation rate kd), the koff was determined as 0.123 ± 0.014 s⁻¹.
